WT yeast gro inh = growth inhibition of WT strain, primary screen, mitochondrial fusion inhibitor project, WT and mutant strains, chemical genetic; mitochondrial fusion phenotypic screen; inhibition, % at 10 µM; actives 2.1% (n = 190,000); AID 1362, 2008; in the data active means inhibition above about 58%; tested in S. cerevisiae
Mot1-301 SUMO = yeast Mot1-301 growth rescue at high temperature, primary screen, SUMOylation pathway inhibitor project, S. cerevisiae, ATP luminescence, 38.5C. growth rescue, % at 18.8 µM. AID 2716, 2010. S. cerevisiae Mot1-301 growth rescue; percent above DMSO median, 100 means doubled. actives 1% (n = 320,000);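 active means every valid replicate shows activation above 250% relative to neutral control wells; inactive means the rest, any valid replicate at or below 250%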;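 further: OY570 slx delta 5 strain wells were the positive control but not used for scaling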
Efflux pump mplx = inhibitors of Candida efflux pumps in yeast, primary screen, S. cerevisiae, Nile Red, multiplex; S. cerevisiae Candida pump triplex; inhibition, % at 10 µM; actives 0.44% (n = 330,000); AID 485275, 2010;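 active means plate passing quality check with inhibition over a set limit, or well fluorescence over plate mean plus 4 SD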;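 further: Nile Red retained in pooled yeast measured as flow cytometry median fluorescence; 0% = buffer negative control and 100% = Enniatin B positive control; higher means more Nile Red kept so more efflux inhibition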
T cruzi inh = inhibitors of intracellular T. cruzi growth, primary screen, luminescence, NIH3T3 host cells; T. cruzi beta-gal in NIH3T3, 90 h; inhibition, % (concentration not given with the values); actives 1.4% (n = 300,000); AID 1885, 2009;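 active means mean inhibition across valid replicates above about 55%, limit read from the data; inconclusive means mean below that limit but half or more replicates reach it; inactive means mean below it, under half of replicates reach it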;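 further: signal also drops with host cell toxicity which is not excluded here; 0% = plate median of DMSO wells and 100% = zero luminescence signal; higher percent means less beta-gal luminescence so fewer parasites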
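System: mouse NIH/3T3 fibroblasts infected with β-gal-expressing T. cruzi Tulahuen C4 / Input: NIH/3T3 cells, 5,000 per well / Buffer or medium: Low-serum DMEM with 2% FBS / Probe or stimulus: 5000 reporter trypomastigotes per well / Schedule: ≥90 h infection period, 3 h prior cell attachment / Measured by: GalScreen luminescence, 60 min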
Beta cell apopt = inhibitors of cytokine-induced beta cell apoptosis, primary screen, luminescence. INS-1E cytokine-induced death, ATP luminescence, 48 h; percent of positive-control rescue, neutral wells zero. protection from apoptosis, % (concentration not given with the values). actives 0.8% (n = 300,000). AID 435005, 2010;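 active means Every replicate reaches about 75%, or at least half do and their mean reaches it too, limit read from the data; inconclusive means At least half of replicates reach the limit but their mean does not; inactive means Under half of replicates reach the limit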;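 further: 0% = cytokine-treated negative control wells and 100% = positive control rescue; higher means more ATP so stronger rescue from cytokine killing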
CSC inhib = cancer stem cell viability inhibitors, primary screen, luminescence. inhibition, % at 7.5 µM. AID 2717, 2010. cancer stem cell-like cells viability. actives 1.1% (n = 300,000); in the data active means inhibition above about 75%; inconclusive means no clear call, values can overlap the other calls; tested in HMLE shEcad cells
Mot1 SUMO dose = growth restoration of Mot1-301 yeast on galactose, dose response, SUMO pathway inhibitor project, whole organism, S. cerevisiae, ATP luminescence, cherry-picked samples. shares compounds with Mot1-301 SUMO. S. cerevisiae Mot1-301 galactose growth, 24 h; -100 = growth of slx-deleted rescue strain. growth activity, percent, % at 42 µM. 2,300 tested, under 10 active;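 active means Signal drops as the depositor expects, and the fitted half-maximal dose is no more than ten times the top valid tested dose; inconclusive means Poor fit, or a flat curve whose signal drops by 30% to 70%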;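 further: more negative values mean stronger growth rescue toward the control strain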
An asterisk follows results filed as active; ? = inconclusive; . = not tested or not shown; + = active, no number; ! = repeats disagree; [ ] = another dose, or the depositor's remark. Sampled rows, rich in hits. Any-hit rate of the full collection: about 4.8%.

SMILES	WT yeast gro inh	Mot1-301 SUMO	Efflux pump mplx	T cruzi inh	Beta cell apopt	CSC inhib	Mot1 SUMO dose
COc1ccc(OC)c(S(=O)(=O)N2CCC(C(=O)NC3CC3)CC2)c1	.	-11	0	-12	-2	-10	.
Cc1cc(-c2nnc3sc(C4CCCCC4)nn23)n[nH]1	10	691*	0	6	4	.	0
Cc1nc2ccccc2c(=O)n1/N=C/c1cc(Br)ccc1O	.	77	0	-25	38	1	.
Cc1cc(C)c(S(=O)(=O)c2cccc(C)c2C)c(=O)[nH]1	.	415*	0	2	-6	3	0
CN(CCOc1ccc(-c2ccn(S(=O)(=O)c3cccc4ccccc34)n2)cc1)c1ccccn1	-4	643*	0	11	1	3	0
CC1=CC(C)(C)N2C(=O)C3(NCCc4c3[nH]c3ccccc43)c3cc(C)cc1c32 (stereo not given)	.	506*	0	1	3	31	0
O=C(Nc1cccc(O)c1)C(Cc1ccccc1)N1C(=O)c2cccc3cccc(c23)C1=O (stereo not given)	4	855*	0	9	0	-12	1
CCCCN(C(=O)c1ccc(N2CCCC2=O)cc1)c1c(N)n(CCC)c(=O)[nH]c1=O	.	4	0	.	-3	0	.
Clc1cc(Br)ccc1OCCOCCN1CCOCC1	9	504*	0	44	-1	0	0
Cc1ccc(NC(=O)Cn2nnc(C(=O)NCc3ccc4c(c3)OCO4)c2N)cc1	.	550*	0	-16	2	-5	0
O=C(CSc1ncnc2nc[nH]c12)Nc1ccccc1C(F)(F)F	-7	727*	0	-27	6	-13	0
Cc1c(C(=O)N2CCN(CCc3ccccc3)CC2)oc2ccccc12	2	707*	0	12	-5	.	-1
CCOC(=O)C1(Cc2cccc(F)c2)CCN(C(=O)c2cnccn2)CC1	2	632*	0	-10	-4	-2	0
O=C1CSC(c2ccc(Cl)cc2)N1Nc1nc(N2CCOCC2)nc(N2CCOCC2)n1 (stereo not given)	-3	3	0	14	-7	-2	.
CCCCN(C/C=C/c1ccccc1OC)Cc1ccccc1	.	529*	0	16	3	-12	0
CCc1nnc(NC(=O)CSc2ccc(-c3ccc(-n4cccn4)cc3)nn2)s1	.	781*	0	-8	.	8	0
O=C(Nc1ccccc1)N1CCN(CCc2ccccc2)CC1	2	392*	0	-5	3	-6	-1
O=C(Nc1ccc(OC(F)(F)F)cc1)c1ccc2ccccc2n1	5	645*	0	-14	2	-13	-1
COc1ccc(/C=C/C(=O)NC(=S)Nc2ccccn2)cc1	.	900*	0	-18	2	-7	0
COc1ccc(CCNS(=O)(=O)c2ccc3c(c2)OCCO3)cc1	-14	3	0	-8	-2	-3	.
O=C(O)CCC(NC(=O)c1ccc(Cl)cc1)C(=O)O (stereo not given)	-4	+	0	-7	5	-1	0
Cc1nn2c(Nc3ccc(F)cc3)c3c(nc2c1-c1ccccc1)CCC3	13	4	0	-5	6	3	.
O=C(CSCc1ccccc1Br)N/N=C/c1ccc2c(c1)OCO2	52	55	0	7	2	18	.
CC(NC(=O)CCN1C(=O)c2ccccc2C1=O)c1ccccc1 (stereo not given)	.	7	0	-12	-1	-10	.
COc1ccc(/C=C/C(=O)c2cc(Br)ccc2O)cc1OC	-25	-18	0	0	-3	9	.
SMILES	WT yeast gro inh	Mot1-301 SUMO	Efflux pump mplx	T cruzi inh	Beta cell apopt	CSC inhib	Mot1 SUMO dose
Cc1cccc(NC2=NC3(CCCCC3)N=C(N)N2)c1	.	-20	0	.	.	1	.
CC(C)(C)NC(=O)C(c1cccs1)N(Cc1cccs1)C(=O)c1ccc(CN2CCOCC2)o1 (stereo not given)	0	+	0	14	-2	-12	0
COc1cc2c(cc1NC(=O)CCC(=O)O)oc1ccccc12	.	-16	0	-1	-7	-14	.
O=C(CSc1ncn[nH]1)Nc1cccc(S(=O)(=O)N2CCCCCC2)c1	-1	499*	0	-7	-3	26	0
c1ccc(OCCCc2nc(-c3cccnc3)no2)cc1	-10	456*	0	5	-8	-4	1
Cn1cc([C@@H]2C[C@H]3CN(C4CCCC4)C(=O)[C@]34CCCN24)c(-c2ccccc2)n1	-6	-1	0	-1	-7	-5	.
Cc1ccc(C(C)C)cc1S(=O)(=O)NC1CC(C)(C)NC(C)(C)C1	.	431	0	-8	-2	-2	.
COc1ccc(NC(=O)c2ccc(S(=O)(=O)N(C)c3ccccc3)cc2)cn1	.	+	0	19	0	0	-1
CCOc1ccc2[nH]c(=O)c(CN(Cc3ccco3)C(CC)c3nnnn3Cc3ccccc3)cc2c1 (stereo not given)	23	+	0	20	-3	.	0
CCOC(=O)CSc1nc2ccccc2c(=O)n1CC(C)C	-2	573*	0	0	.	-22	0
CC(CCc1ccccc1)NC(=O)CN1C(=O)NC2(CCCCC2C)C1=O (stereo not given)	.	97	0	.	-5	-15	.
Cc1ccc(/C=N/Nc2cc(C)nc(N3CCOCC3)n2)cc1	.	438	0	-6	0	-2	.
Cc1c(OC(C)C(=O)NCC2CCC(C(=O)O)CC2)ccc2c(-c3ccccc3)cc(=O)oc12 (stereo not given)	.	6	0	3	5	-7	.
CCN(C(=O)CSc1nc(C)c(C)c(C)n1)C1CCS(=O)(=O)C1 (stereo not given)	.	0	0	.	0	-20	.
Cc1ccc(OCC(=O)NCCCNC(=O)c2ccncc2)cc1C	.	57	0	-6	-6	.	.
N#CC1=C(N)C2=CCCC[C@H]2[C@H](c2ccccc2)C1(C#N)C#N	12	194	0	-8	-9	-9	.
CS(=O)(=O)C1=NSC2=NC(=O)/C(=C\c3ccc(OS(=O)(=O)c4ccccc4)cc3)C(=N)N21	.	399*	0	-4	-4	-4	0
CC(=O)Nc1ccc(CN2CCCC(C(=O)c3cccc(C(F)(F)F)c3)C2)cc1 (stereo not given)	5	-7	0	20	2	43	.
COCCCNC(=O)c1cc2cc([N+](=O)[O-])cc(OC)c2oc1=O	-9	406*	0	-2	-3	-5	1

Screens deposited in PubChem BioAssay by several laboratories.
